The results in this text go back to ChEMBL document CHEMBL5038590, “Discovery of G Protein-Biased Ligands against 5-HT7R” (J Med Chem, 2021).

The pKi is the Ki on a negative log10 scale, so that one unit is a factor of ten. Broadly, the pEC50 is the EC50 on a negative log10 scale, so that one unit is a factor of ten.

Assay [1] has as its target T1, 5-hydroxytryptamine receptor 7 (Homo sapiens, UniProt P34969). Briefly: Displacement of [3H] D-lysergic acid diethylamide from 5-HT7R (unknown origin) transfected in HEK293 cells incubated for 1.5 hrs by microbeta scintillation counter analysis. Format: cell-based. The note with it: for pKi: read-out: Ki; for Ki: read-out: pKi (converted). For orientation: In a radioligand displacement assay an active substance lowers the binding of a labelled ligand.

In assay [2] the target is T1, 5-hydroxytryptamine receptor 7.
The target is the same in assay [3]. Briefly: Agonist activity at 5-HT7R (unknown origin) transfected in HEK293 cells expressing tTA-dependent luciferase reporter and beta arrestin 2-TEV fusion gene assessed as beta arrestin recruitment incubated for 22 hrs by Tango assay. Format: functional, cell-based. The note with it: for pEC50: read-out: EC50; for EC50: hek293.
Assay [4] has as its target 5-hydroxytryptamine receptor 1D (Homo sapiens, UniProt P28221). Nature of the assay: Binding affinity to 5-HT1DR (unknown origin). Put shortly: (§1)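 Run by the NIMH Psychoactive Drug Screening Program as competition radioligand binding on crude membranes of cells expressing the recombinant receptor. Eleven dilutions (0.05 nM–50 μM, prepared at 5× assay concentration) were made in 50 mM Tris-HCl, 10 mM MgCl₂, 1 mM EDTA, pH 7.4. Incubation was 1.5 h at rt in the dark, followed by GF/B filtration (0.3% PEI) and scintillation counting. IC₅₀ was converted to Ki; at least triplicate.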

Assay [5] deals with T2, 5-hydroxytryptamine receptor 1A (Homo sapiens, UniProt P08908).
T2 sequence (P08908 whole entry): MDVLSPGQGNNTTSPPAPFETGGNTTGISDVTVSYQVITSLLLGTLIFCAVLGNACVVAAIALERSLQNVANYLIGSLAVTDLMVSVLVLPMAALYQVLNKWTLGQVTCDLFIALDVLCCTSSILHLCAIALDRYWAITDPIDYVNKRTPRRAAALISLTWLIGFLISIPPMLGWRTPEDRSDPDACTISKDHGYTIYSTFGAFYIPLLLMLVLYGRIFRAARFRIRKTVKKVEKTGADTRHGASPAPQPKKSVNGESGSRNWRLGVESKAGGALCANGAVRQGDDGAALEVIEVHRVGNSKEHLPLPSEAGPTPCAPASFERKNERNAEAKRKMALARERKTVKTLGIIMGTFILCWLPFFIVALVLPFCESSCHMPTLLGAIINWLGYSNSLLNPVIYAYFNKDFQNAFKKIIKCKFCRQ
Briefly: Binding affinity to 5-HT1AR (unknown origin). A digest of the protocol: as §1

Assay [6] addresses 5-hydroxytryptamine receptor 6 (Homo sapiens, UniProt P50406). Briefly: Binding affinity to 5-HT6R (unknown origin). Put shortly: as §1
The target in assay [7] is 5-hydroxytryptamine receptor 2A (Homo sapiens, UniProt P28223). Nature of the assay: Binding affinity to 5-HT2AR (unknown origin). Put shortly: as §1
The target of assay [8] is T3, 5-hydroxytryptamine receptor 3A (Homo sapiens, UniProt P46098).
T3 sequence (P46098 whole entry): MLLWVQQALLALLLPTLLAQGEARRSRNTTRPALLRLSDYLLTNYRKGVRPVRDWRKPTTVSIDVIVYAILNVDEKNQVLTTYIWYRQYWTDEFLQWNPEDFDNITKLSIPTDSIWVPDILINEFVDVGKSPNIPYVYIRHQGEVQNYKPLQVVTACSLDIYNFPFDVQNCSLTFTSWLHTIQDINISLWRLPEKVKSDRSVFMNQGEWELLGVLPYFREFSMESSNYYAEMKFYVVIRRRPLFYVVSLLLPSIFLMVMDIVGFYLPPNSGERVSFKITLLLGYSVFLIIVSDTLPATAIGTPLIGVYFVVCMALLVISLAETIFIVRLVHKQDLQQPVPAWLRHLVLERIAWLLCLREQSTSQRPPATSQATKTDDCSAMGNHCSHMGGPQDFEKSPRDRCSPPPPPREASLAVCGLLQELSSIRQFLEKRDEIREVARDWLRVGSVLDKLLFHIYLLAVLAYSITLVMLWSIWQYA
Nature of the assay: Binding affinity to 5-HT3R (unknown origin). A digest of the protocol: as §1

For assay [9], the target named is 5-hydroxytryptamine receptor 2B (Homo sapiens, UniProt P41595). Nature of the assay: Binding affinity to 5-HT2BR (unknown origin). A digest of the protocol: as §1
Assay [10] deals with 5-hydroxytryptamine receptor 1B (Homo sapiens, UniProt P28222). Briefly: Binding affinity to 5-HT1BR (unknown origin). A digest of the protocol:
as §1

Assay [11] has as its target 5-hydroxytryptamine receptor 5A (Homo sapiens, UniProt P47898). Briefly: Binding affinity to 5-HT5AR (unknown origin). A digest of the protocol:
as §1

The target of assay [12] is T4, 5-hydroxytryptamine receptor 2C (Homo sapiens, UniProt P28335).
T4 sequence (P28335 whole entry): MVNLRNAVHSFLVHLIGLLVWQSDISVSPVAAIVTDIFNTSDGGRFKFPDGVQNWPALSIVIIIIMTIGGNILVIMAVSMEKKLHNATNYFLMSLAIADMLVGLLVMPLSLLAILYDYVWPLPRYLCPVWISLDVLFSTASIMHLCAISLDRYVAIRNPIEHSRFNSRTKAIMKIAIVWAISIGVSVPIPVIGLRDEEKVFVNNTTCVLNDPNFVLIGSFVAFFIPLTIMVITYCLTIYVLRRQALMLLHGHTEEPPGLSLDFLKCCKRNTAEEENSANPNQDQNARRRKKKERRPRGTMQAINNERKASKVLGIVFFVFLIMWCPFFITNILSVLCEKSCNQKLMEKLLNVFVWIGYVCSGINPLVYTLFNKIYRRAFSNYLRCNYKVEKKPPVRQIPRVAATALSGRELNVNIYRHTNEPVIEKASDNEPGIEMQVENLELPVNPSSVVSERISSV
Nature of the assay: Binding affinity to 5-HT2CR (unknown origin). A digest of the protocol:
as §1

For assay [13], the target named is 5-hydroxytryptamine receptor 1E (Homo sapiens, UniProt P28566). Briefly: Binding affinity to 5-HT1ER (unknown origin). Put shortly:
as §1

Each structure is given as a SMILES string. pEC50, pKi: −log10 of the molar value. Some results are limits rather than exact numbers.

5-hydroxytryptamine receptor 2A, sequence (P28223 whole entry): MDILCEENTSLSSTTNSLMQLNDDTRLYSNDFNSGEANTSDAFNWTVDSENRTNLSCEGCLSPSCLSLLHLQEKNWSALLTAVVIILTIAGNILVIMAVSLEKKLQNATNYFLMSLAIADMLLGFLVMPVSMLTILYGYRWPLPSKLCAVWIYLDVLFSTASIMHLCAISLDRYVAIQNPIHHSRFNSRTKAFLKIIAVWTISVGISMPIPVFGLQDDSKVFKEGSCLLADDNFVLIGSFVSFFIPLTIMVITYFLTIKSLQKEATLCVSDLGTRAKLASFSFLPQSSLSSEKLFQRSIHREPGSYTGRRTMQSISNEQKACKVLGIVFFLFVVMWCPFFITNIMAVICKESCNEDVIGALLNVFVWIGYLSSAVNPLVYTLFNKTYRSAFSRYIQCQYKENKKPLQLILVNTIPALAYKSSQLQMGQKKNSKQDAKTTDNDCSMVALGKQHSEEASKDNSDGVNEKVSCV
5-hydroxytryptamine receptor 5A, sequence (P47898 whole entry): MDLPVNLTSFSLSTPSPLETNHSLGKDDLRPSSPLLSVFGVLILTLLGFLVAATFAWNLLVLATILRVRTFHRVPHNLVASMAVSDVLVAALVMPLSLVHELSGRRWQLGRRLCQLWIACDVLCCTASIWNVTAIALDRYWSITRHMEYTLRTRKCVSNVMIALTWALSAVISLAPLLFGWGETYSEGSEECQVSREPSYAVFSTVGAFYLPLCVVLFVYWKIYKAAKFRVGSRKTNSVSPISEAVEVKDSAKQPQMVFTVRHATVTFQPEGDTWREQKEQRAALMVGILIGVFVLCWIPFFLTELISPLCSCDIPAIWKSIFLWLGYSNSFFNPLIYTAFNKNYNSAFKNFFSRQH
T1 sequence (P34969 whole entry): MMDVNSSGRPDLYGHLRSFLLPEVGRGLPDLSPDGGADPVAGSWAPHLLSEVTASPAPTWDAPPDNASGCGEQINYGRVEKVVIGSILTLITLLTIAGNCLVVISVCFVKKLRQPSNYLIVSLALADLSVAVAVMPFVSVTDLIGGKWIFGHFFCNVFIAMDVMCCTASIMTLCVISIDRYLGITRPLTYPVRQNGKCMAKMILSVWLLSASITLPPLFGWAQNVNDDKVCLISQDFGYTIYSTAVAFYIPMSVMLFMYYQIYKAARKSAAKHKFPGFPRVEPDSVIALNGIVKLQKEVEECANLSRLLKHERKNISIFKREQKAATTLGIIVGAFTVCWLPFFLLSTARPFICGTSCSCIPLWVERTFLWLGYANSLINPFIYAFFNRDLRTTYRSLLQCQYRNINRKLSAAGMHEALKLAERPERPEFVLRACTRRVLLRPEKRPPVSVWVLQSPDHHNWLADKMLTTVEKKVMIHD
5-hydroxytryptamine receptor 1B, sequence (P28222 whole entry): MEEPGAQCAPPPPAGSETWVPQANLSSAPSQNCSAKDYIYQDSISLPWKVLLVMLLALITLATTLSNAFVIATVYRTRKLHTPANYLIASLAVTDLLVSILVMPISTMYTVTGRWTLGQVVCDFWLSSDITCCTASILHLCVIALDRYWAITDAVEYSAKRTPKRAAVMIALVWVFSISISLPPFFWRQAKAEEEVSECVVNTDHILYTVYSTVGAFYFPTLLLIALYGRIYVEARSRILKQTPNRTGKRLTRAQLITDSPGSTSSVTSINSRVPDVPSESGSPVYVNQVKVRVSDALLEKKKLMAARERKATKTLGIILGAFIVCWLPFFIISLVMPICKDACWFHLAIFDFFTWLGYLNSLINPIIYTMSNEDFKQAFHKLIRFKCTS
5-hydroxytryptamine receptor 2B, sequence (P41595 whole entry): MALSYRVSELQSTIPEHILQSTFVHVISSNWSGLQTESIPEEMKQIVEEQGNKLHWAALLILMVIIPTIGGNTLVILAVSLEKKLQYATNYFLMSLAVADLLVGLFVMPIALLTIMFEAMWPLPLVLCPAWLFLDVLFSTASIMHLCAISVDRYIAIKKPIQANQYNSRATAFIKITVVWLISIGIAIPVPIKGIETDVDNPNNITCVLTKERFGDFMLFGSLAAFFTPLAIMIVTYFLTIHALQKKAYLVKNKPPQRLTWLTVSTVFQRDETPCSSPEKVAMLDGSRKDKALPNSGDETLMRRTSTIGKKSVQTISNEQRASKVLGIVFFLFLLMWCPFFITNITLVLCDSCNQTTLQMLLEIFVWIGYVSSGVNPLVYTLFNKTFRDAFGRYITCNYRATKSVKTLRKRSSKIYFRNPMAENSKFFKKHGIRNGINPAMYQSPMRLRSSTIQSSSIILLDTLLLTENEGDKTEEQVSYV
5-hydroxytryptamine receptor 1D, sequence (P28221 whole entry): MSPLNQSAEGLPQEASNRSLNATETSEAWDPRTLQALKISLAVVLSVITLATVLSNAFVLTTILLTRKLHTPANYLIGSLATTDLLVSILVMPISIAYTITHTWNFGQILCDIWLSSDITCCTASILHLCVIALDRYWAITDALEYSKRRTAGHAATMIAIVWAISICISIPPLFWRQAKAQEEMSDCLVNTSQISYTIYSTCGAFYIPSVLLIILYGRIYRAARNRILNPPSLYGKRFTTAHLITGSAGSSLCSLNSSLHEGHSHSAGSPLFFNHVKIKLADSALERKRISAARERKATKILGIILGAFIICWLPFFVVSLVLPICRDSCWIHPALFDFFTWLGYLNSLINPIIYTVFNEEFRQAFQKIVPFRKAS
5-hydroxytryptamine receptor 1E, sequence (P28566 whole entry): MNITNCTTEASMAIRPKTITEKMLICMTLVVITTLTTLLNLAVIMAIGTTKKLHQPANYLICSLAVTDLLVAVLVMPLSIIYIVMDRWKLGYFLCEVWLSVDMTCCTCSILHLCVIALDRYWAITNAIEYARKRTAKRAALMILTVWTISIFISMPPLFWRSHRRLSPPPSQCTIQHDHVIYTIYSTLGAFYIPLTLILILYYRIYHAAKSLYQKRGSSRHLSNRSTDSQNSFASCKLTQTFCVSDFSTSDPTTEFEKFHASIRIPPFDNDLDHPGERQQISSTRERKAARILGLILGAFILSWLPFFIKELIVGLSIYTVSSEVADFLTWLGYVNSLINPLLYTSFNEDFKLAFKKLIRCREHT
5-hydroxytryptamine receptor 6, sequence (P50406 whole entry): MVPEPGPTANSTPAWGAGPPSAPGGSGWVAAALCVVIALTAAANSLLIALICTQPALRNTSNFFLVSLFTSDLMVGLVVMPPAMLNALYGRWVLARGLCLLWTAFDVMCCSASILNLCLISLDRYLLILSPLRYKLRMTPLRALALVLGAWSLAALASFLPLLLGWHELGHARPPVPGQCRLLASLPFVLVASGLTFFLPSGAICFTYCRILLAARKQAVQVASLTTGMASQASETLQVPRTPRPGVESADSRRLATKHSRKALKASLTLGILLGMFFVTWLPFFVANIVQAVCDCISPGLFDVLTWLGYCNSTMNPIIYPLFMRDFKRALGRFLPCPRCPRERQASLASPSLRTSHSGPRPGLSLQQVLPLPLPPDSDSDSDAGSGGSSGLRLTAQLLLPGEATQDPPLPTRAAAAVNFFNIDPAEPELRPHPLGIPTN

`Cc1nn(C)c(C)c1-c1cccc(CCN(C)C)c1`: in [1], the pKi is 8.89. Also, the pEC50 in assay [2] was 7.08; in assay [3], 7.68.

With `CNCc1ccc(Cl)c(-c2ccccc2OC)c1`, the pKi in assay [4] was 5.92; in assay [5], 5.77; in assay [6], 5.89; in assay [7], 6.42; in assay [8], below 5.00; in assay [9], 7.89. Moreover, the pKi in assay [10] is 5.92; in [11], 6.38; in assay [12], 6.70; in assay [13] it was 5.62. The figures for the pEC50 in assay [2] and in assay [3] were 6.34 and 6.82, respectively.

In the case of `CCN(CC)Cc1ccc(Cl)c(-c2ccccc2OC)c1`, the pKi was 6.96 in assay [1]; below 5.00 in assay [4]; 5.77 in [5]; 5.70 in [6]; below 5.00 in assay [7]; below 5.00 in assay [8]. For the same compound, the negative logarithm of the Ki (pKi) was 7.17 in assay [9]; below 5.00 in assay [10]; 6.64 in assay [11]; 6.09 in assay [12]; below 5.00 in assay [13]. Besides, the EC50 result in [3] was “Not Active”.

For `COc1ccccc1-c1cc(CN(C)C)ccc1Cl`, the Ki in [1] was 0.02 µM. Moreover, the pKi was 5.89 in [4]; 5.68 in assay [5]; 6.36 in assay [6]; 6.44 in assay [7]; 6.00 in assay [8]; 7.96 in assay [9]. In addition, the pKi was 6.08 in [10], 6.66 in assay [11], 6.57 in assay [12] and 5.39 in assay [13]. The pEC50 in [2] is 5.96; in [3], 6.32.

Turning to `CCCNCc1ccc(Cl)c(-c2ccccc2OC)c1`, the pKi is 6.66 in assay [4]; 6.38 in [5]; 5.46 in [6]; 6.17 in [7]; below 5.00 in assay [8]; 7.92 in [9]. In addition, the pKi in assay [10] is 6.19; in [11], 6.92; in assay [12] it was 6.70; in assay [13], below 5.00.

On to `CCCCNCCc1ccc(Cl)c(-c2ccccc2OC)c1.Cl`, for which the pKi in assay [1] was 7.19; in [4] it was 6.96; in assay [5], 6.66; in assay [6] it was below 5.00; in assay [7] it was 6.24; in assay [8], below 5.00. The pKi in assay [9] is 6.89; in [10], 6.55; in [11], 5.62; in [12] it was below 5.00; in assay [13], below 5.00. Besides, the EC50 entry in [3] is listed as “Not Active”.

For `COc1ccccc1-c1cc(C2CCN(C)C2)ccc1Cl` (stereo not given), the pKi in assay [4] was 7.72; in [5], 6.70; in [6] it was below 5.00; in assay [7], 5.92; in assay [8], 6.38; in assay [9] it was 6.77. The pKi in assay [10] is 7.92; in [11] it was 6.00; in assay [12] it was 6.04; in assay [13] it was 5.39.

Consider `CCCNCCc1ccc(Cl)c(-c2ccccc2OC)c1.Cl`, for which the pKi in [1] is 8.06; in [4], 7.39; in assay [5], 6.85; in assay [6], below 5.00; in [7], 6.22; in assay [8] it was below 5.00. Moreover, the pKi in assay [9] is 6.77; in assay [10], 6.60; in [11], 6.62; in [12] it was below 5.00; in [13], below 5.00. For the same compound, the Ki in assay [1] is 0.00851 µM. In addition, in assay [2], the pEC50 is 6.00. In addition, the EC50 result in assay [3] was “Not Active”.

In the case of `COc1ccccc1-c1cc(C2CCNC2)ccc1Cl` (stereo not given), the pKi is 8.47 in assay [4]; 7.02 in [5]; 6.40 in assay [6]; 6.47 in assay [7]; 6.23 in assay [8]; 7.30 in assay [9]. In addition, the pKi was 6.39 in assay [10], 6.01 in assay [11], below 5.00 in [12] and 6.11 in assay [13].

Take `COc1ccccc1-c1cc(CCN(C)C)ccc1Cl`: the pKi was 8.60 in assay [1]; 7.07 in [4]; 6.55 in assay [5]; 6.00 in assay [6]; 6.60 in assay [7]; below 5.00 in assay [8]. Besides, the pKi was 6.55 in [9]; 7.13 in assay [10]; 6.42 in [11]; below 5.00 in assay [12]; 5.66 in [13]. Moreover, the pEC50 in assay [2] is 7.08; in assay [3], 7.25.

Regarding `CCCCNCc1ccc(Cl)c(-c2ccccc2OC)c1`, the pKi in assay [1] is 7.28; in [4], 5.70; in [6], 6.62; in assay [7], 6.55; in assay [8] it was below 5.00; in assay [9] it was 7.82. The pKi is below 5.00 in [10], 6.44 in assay [11], 6.51 in assay [12] and below 5.00 in [13]. Also, the EC50 result in assay [3] is listed as “Not Active”.

Turning to `CCNCc1ccc(Cl)c(-c2ccccc2OC)c1`, the pKi in assay [4] is 6.66; in [5], 6.08; in assay [6] it was 5.85; in [7], 6.04; in assay [8] it was below 5.00; in assay [9] it was 7.72. For the same compound, the pKi in assay [10] was 6.68; in assay [11], 5.74; in assay [12], 7.35; in [13], below 5.00.

As to `CCCN(CCC)Cc1ccc(Cl)c(-c2ccccc2OC)c1`, the pKi in assay [1] is below 5.00; in [4] it was below 5.00; in assay [5], 6.40; in assay [6] it was below 5.00; in [7], below 5.00; in [8], below 5.00. Besides, the pKi was 7.10 in assay [9]; below 5.00 in [10]; below 5.00 in assay [11]; 5.59 in assay [12]; below 5.00 in assay [13]. Also, in [3], the EC50 result is given as “Not Active”.

With `CNCCc1ccc(Cl)c(-c2ccccc2OC)c1`, the pKi in assay [1] was 8.80; in assay [4], 8.48; in assay [5], 6.55; in assay [6], 6.13; in [7] it was 6.77; in assay [8], below 5.00. Moreover, the pKi was 7.16 in [9]; 7.08 in assay [10]; 6.04 in assay [11]; below 5.00 in assay [12]; 6.74 in assay [13]. Besides, the pEC50 in assay [2] was 7.14; in [3], 7.15.
